Assay results as given in ChEMBL document CHEMBL1157810, “Synthesis and evaluation of nitric oxide-releasing derivatives of farnesylthiosalicylic acid as anti-tumor agents” (Bioorg Med Chem, 2010).
Activity calls are given as the source filed them. No cut-off for these calls is given here.

What was measured:
[1] = Cytotoxicity against human U87 cells after 48 hrs by MTT assay; assay type: functional, cell-based, U-87MG ATCC; conditions: U-87 MG
Summary of the method: (§1)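 Cells at 5–10 × 10³/well grown overnight in RPMI-1640, then exposed in triplicate to a concentration series for 48 h. MTT (1 mg/mL) added for the final 4 h, formazan dissolved in DMSO, read at 570 nm against 595 nm reference. Untreated cells served as negative control, 1% Triton-treated cells as positive control. Inhibition calculated relative to negative-control OD. IC50 taken as concentration giving 50% growth inhibition.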

U-251 [2] = assay: Cytotoxicity against human U251 cells after 48 hrs by MTT assay; assay type: functional, cell-based; conditions: U-251, 48 h; summary of the method: as §1
MCF7 [3] = assay: Cytotoxicity against human MCF7 cells after 48 hrs by MTT assay; assay type: functional, cell-based; conditions: MCF7, 48 h; summary of the method: as §1
SGC-7901 [4] = assay: Cytotoxicity against human SGC7901 cells after 48 hrs by MTT assay; assay type: functional, cell-based; conditions: SGC-7901, 48 h; summary of the method: as §1
MDA-MB-231 [5] = assay: Cytotoxicity against human MDA-MB-231 cells after 48 hrs by MTT assay; assay type: functional, cell-based; conditions: MDA-MB-231, 48 h; summary of the method: as §1
U-87MG ATCC = assay: Induction of NO production in human U87 cells at 100 uM after 30 to 300 mins by Griess assay; assay type: functional, cell-based
Summary of the method: (§2)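 Cells treated with compound at 100 µM. Nitrate/nitrite in cell lysates measured by Griess reaction at 540 nm over 30–300 min and quantified from a sodium nitrate standard curve. Diluent-treated cells gave background. Reported values are means of two experiments at 240 min post-treatment.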

U-251 [6] = assay: Induction of NO production in human U251 cells at 100 uM after 30 to 300 mins by Griess assay; assay type: functional, cell-based; summary of the method: as §2
MDA-MB-231 [7] = assay: Induction of NO production in human MDA-MB-231 cells at 100 uM after 30 to 300 mins by Griess assay; assay type: functional, cell-based; summary of the method: as §2
MCF7 [8] = assay: Induction of NO production in human MCF7 cells at 100 uM after 30 to 300 mins by Griess assay; assay type: functional, cell-based; summary of the method: as §2
SGC-7901 [9] = assay: Induction of NO production in human SGC7901 cells at 100 uM after 30 to 300 mins by Griess assay; assay type: functional, cell-based; summary of the method: as §2
MDA-MB-231 [10] = assay: Inhibition of Ras activation in human MDA-MB-231 cells assessed as reduction in phosphorylated Akt levels at 5 uM after 8 hrs by Western blot; assay type: cell-based
Summary of the method: (§3)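 MDA-MB-231 cells at 1.5 × 10⁵/mL exposed to 1 or 5 µM compound or vehicle for 8 h, then harvested and lysed. Lysates resolved by SDS–PAGE and immunoblotted with antibodies to phospho-Akt (Ser473), phospho-ERK (Thr202/Tyr204), phospho-Raf (Ser259), total Akt, total ERK and β-actin. Detection by HRP-conjugated secondary antibodies and enhanced chemiluminescence. Blots representative of two experiments.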

MDA-MB-231 [11] = assay: Inhibition of Ras activation in human MDA-MB-231 cells assessed as reduction in phosphorylated Raf levels at 5 uM after 8 hrs by Western blot; assay type: cell-based; summary of the method: as §3
MDA-MB-231 [12] = assay: Inhibition of Ras activation in human MDA-MB-231 cells assessed as reduction in phosphorylated ERK levels at 5 uM after 8 hrs by Western blot; assay type: cell-based; summary of the method: as §3
MDA-MB-231 [13] = assay: Cytotoxicity against human MDA-MB-231 cells after 24 hrs by MTT assay in presence of hemoglobin
MDA-MB-231 [14] = assay: Induction of NO production in human MDA-MB-231 cells at 100 uM after 30 to 300 mins by Griess assay in presence of hemoglobin; assay type: functional, cell-based
Summary of the method: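 MDA-MB-231 cells (5 × 10⁶/well) were treated in triplicate with 100 µM compound […], harvested and lysed. Lysates were mixed with Griess reagent for 30–300 min and absorbance read at 540 nm. Nitrate/nitrite was quantified against a sodium nitrate standard curve, with diluent-treated cells as background.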

MDA-MB-231 [15] = assay: Ratio of IC50 for FTA to IC50 for drug for cytotoxicity against human MDA-MB-231 cells after 48 hrs by MTT assay; assay type: functional
MDA-MB-231 [16] = assay: Ratio of IC50 for sorafenib to IC50 for drug for cytotoxicity against human MDA-MB-231 cells after 48 hrs by MTT assay; assay type: functional

SMILES	IC50 [1] [µM]	IC50 (U-251 [2]) [µM]	IC50 (MCF7 [3]) [µM]	IC50 (SGC-7901 [4]) [µM]	IC50 (MDA-MB-231 [5]) [µM]	Activity (U-87MG ATCC)	Activity (U-251 [6])	Activity (MDA-MB-231 [7])	Activity (MCF7 [8])	Activity (SGC-7901 [9])	Activity (MDA-MB-231 [10])	Activity (MDA-MB-231 [11])	Activity (MDA-MB-231 [12])	Activity (MDA-MB-231 [13])	Activity (MDA-MB-231 [14])	Ratio IC50 (MDA-MB-231 [15])	Ratio IC50 (MDA-MB-231 [16])
CC(C)=CCC/C(C)=C/CC/C(C)=C/CSc1ccccc1C(=O)N[C@@H](Cc1ccccc1)C(=O)OCC#CCOc1no[n+]([O-])c1S(=O)(=O)c1ccccc1	> 50	> 50	> 50	> 50	> 50												
O=S(=O)(c1ccccc1)c1c(OCC#CCO)no[n+]1[O-]					6.97												
CC(C)=CCC/C(C)=C/CC/C(C)=C/CSc1ccccc1C(=O)N[C@@H](Cc1ccccc1)C(=O)OCCCCOc1no[n+]([O-])c1S(=O)(=O)c1ccccc1	> 50	> 50	> 50	> 50	> 50												
CC(C)=CCC/C(C)=C/CC/C(C)=C/CSc1ccccc1C(=O)NCC(=O)OCC#CCOc1no[n+]([O-])c1S(=O)(=O)c1ccccc1	14.8	11.7	6.91	11.4	7.23	Active	Active	Active	Active	Active							
CC(C)=CCC/C(C)=C/CC/C(C)=C/CSc1ccccc1C(=O)N[C@@H](Cc1ccccc1)C(=O)OC(C)CCOc1no[n+]([O-])c1S(=O)(=O)c1ccccc1 (stereo partly drawn)	> 50	> 50	> 50	> 50	> 50	Active	Active	Active	Active	Active							
O=S(=O)(c1ccccc1)c1c(OCCCCO)no[n+]1[O-]					9.87												
O=S(=O)(c1ccccc1)c1c(OCCOCCO)no[n+]1[O-]					20.5												
CC(C)=CCC/C(C)=C/CC/C(C)=C/CSc1ccccc1C(=O)N[C@@H](C)C(=O)OCCCCOc1no[n+]([O-])c1S(=O)(=O)c1ccccc1	26.4	7.95	8.68	44.6	> 50												
CC(C)=CCC/C(C)=C/CC/C(C)=C/CSc1ccccc1C(=O)N1CCC[C@H]1C(=O)OCCCCOc1no[n+]([O-])c1S(=O)(=O)c1ccccc1	9	6.99	7.47	22.5	3.14												
CC(C)=CCC/C(C)=C/CC/C(C)=C/CSc1ccccc1C(=O)N1CCC[C@H]1C(=O)OC(C)CCOc1no[n+]([O-])c1S(=O)(=O)c1ccccc1 (stereo partly drawn)	8.47	7.93	6.5	13.9	1.54												
CC(C)=CCC/C(C)=C/CC/C(C)=C/CSc1ccccc1C(=O)O [SALIRASIB]	54	46.9	46.8	37.7	51.2						inactive	inactive	inactive				
CC(C)=CCC/C(C)=C/CC/C(C)=C/CSc1ccccc1C(=O)N[C@@H](C)C(=O)OCCOCCOc1no[n+]([O-])c1S(=O)(=O)c1ccccc1	18.1	8.04	7.68	11.3	4.21	Active	Active	Active	Active	Active	Active	Active	Active	inactive	inactive		
CC(C)=CCC/C(C)=C/CC/C(C)=C/CSc1ccccc1C(=O)NCC(=O)OC(C)CCOc1no[n+]([O-])c1S(=O)(=O)c1ccccc1 (stereo not drawn)	15.3	10.8	9.11	11.9	7.26												
CC(C)=CCC/C(C)=C/CC/C(C)=C/CSc1ccccc1C(=O)N[C@@H](Cc1ccccc1)C(=O)OCCOCCOc1no[n+]([O-])c1S(=O)(=O)c1ccccc1	> 50	> 50	> 50	> 50	> 50												
CC(C)=CCC/C(C)=C/CC/C(C)=C/CSc1ccccc1C(=O)N[C@@H](C)C(=O)OC(C)CCOc1no[n+]([O-])c1S(=O)(=O)c1ccccc1 (stereo partly drawn)	20.4	15.3	11.1	> 50	5.05												
CC(C)=CCC/C(C)=C/CC/C(C)=C/CSc1ccccc1C(=O)NCC(=O)OCCCCOc1no[n+]([O-])c1S(=O)(=O)c1ccccc1	> 50	28.2	25.1	> 50	9.99												
CC(C)=CCC/C(C)=C/CC/C(C)=C/CSc1ccccc1C(=O)NCC(=O)OCCOCCOc1no[n+]([O-])c1S(=O)(=O)c1ccccc1	7.34	8.58	6.59	19.5	2.41	Active	Active	Active	Active	Active							
CC(C)=CCC/C(C)=C/CC/C(C)=C/CSc1ccccc1C(=O)N1CCC[C@H]1C(=O)OCC#CCOc1no[n+]([O-])c1S(=O)(=O)c1ccccc1	13.5	3.56	5.49	7.35	1.07	Active	Active	Active	Active	Active						50	4
CC(C)=CCC/C(C)=C/CC/C(C)=C/CSc1ccccc1C(=O)N[C@@H](C)C(=O)OCC#CCOc1no[n+]([O-])c1S(=O)(=O)c1ccccc1	5.18	7.31	5.03	11.4	1.01												
CNC(=O)c1cc(Oc2ccc(NC(=O)Nc3ccc(Cl)c(C(F)(F)F)c3)cc2)ccn1 [SORAFENIB]	21.1	24.7	8.83	10.4	4.77												
CC(C)=CCC/C(C)=C/CC/C(C)=C/CSc1ccccc1C(=O)N1CCC[C@H]1C(=O)OCCOCCOc1no[n+]([O-])c1S(=O)(=O)c1ccccc1	12.9	4.83	8.77	7.86	3.16	Active	Active	Active	Active	Active							
